Experiments:
[1] = test system: Homo sapiens; assay: Total drug recovery in human at 50 mg, po administered as single dose during 0 to 504 hrs by liquid scintillation counting; format: ADME, organism-based; set-up: dosed compound name [14C]Sunitinib; details: in vivo
[2] = Drug concentration in male Lister Hooded pigmented rat brown fat assessed as radioactivity per gram of tissue at 20 mg/kg administered as single dose via gastric gavage measured after 168 hrs by autoradiographic analysis; format: ADME, organism-based, Brown adipose tissue; set-up: dose 20 mg/kg, dosed compound name [14C]Sunitinib; details: in vivo, po
[3] = test system: Rattus norvegicus; assay: Tmax as total radioactivity in female Sprague-Dawley rat plasma at 15 mg/kg, po administered as single dose by LC/MS/MS analysis; format: ADME, organism-based; set-up: dose 15 mg/kg, dosed compound name [14C]Sunitinib, route oral; details: in vivo
[4] = Drug concentration in male albino rat brown fat assessed as radioactivity per gram of tissue at 20 mg/kg administered as single dose via gastric gavage measured after 3 hrs by autoradiographic analysis; format: ADME, organism-based, Brown adipose tissue; set-up: dose 20 mg/kg, dosed compound name [14C]Sunitinib; details: in vivo, po
[5] = test system: Spleen; assay: Drug concentration in male albino rat spleen assessed as radioactivity per gram of tissue at 20 mg/kg administered as single dose via gastric gavage measured after 72 hrs by autoradiographic analysis; format: ADME, organism-based; set-up: dose 20 mg/kg, dosed compound name [14C]Sunitinib; details: in vivo, po
[6] = test system: Stomach; assay: Drug concentration in female albino rat stomach assessed as radioactivity per gram of tissue at 20 mg/kg administered as single dose via gastric gavage measured after 6 hrs by autoradiographic analysis; format: ADME, organism-based; set-up: dose 20 mg/kg, dosed compound name [14C]Sunitinib; details: in vivo, po
[7] = Drug concentration in female albino rat salivary gland assessed as radioactivity per gram of tissue at 20 mg/kg administered as single dose via gastric gavage measured after 6 hrs by autoradiographic analysis; format: ADME, organism-based; set-up: dose 20 mg/kg, dosed compound name [14C]Sunitinib; details: in vivo, po
[8] = test system: Adrenal; assay: Drug concentration in female Lister Hooded pigmented rat adrenal assessed as radioactivity per gram of tissue at 20 mg/kg administered as single dose via gastric gavage measured after 336 hrs by autoradiographic analysis; format: ADME, organism-based; set-up: dose 20 mg/kg, dosed compound name [14C]Sunitinib; details: in vivo, po
In short: (§1)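 Lister Hooded (pigmented) rats, ca 7-8 weeks old, acclimated 7 days, given [14C]sunitinib L-malate by gastric gavage at 20 mg/kg (15 mg freebase/kg, 100 µCi/kg). One male and one female killed by CO2 at 24, 72, 168 and 336 h. Carcasses frozen in solid CO2/hexane and embedded in frozen cellulose. 30 µm sagittal cryosections were freeze-dried. Tissue radioactivity measured by quantitative whole-body autoradiography against calibration standards, with background subtracted.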

[9] = test system: Heart; assay: Drug concentration in male albino rat heart assessed as radioactivity per gram of tissue at 20 mg/kg administered as single dose via gastric gavage measured after 3 hrs by autoradiographic analysis; format: ADME, organism-based; set-up: dose 20 mg/kg, dosed compound name [14C]Sunitinib; details: in vivo, po
[10] = Drug concentration in male Lister Hooded pigmented rat testis assessed as radioactivity per gram of tissue at 20 mg/kg administered as single dose via gastric gavage measured after 24 hrs by autoradiographic analysis; format: ADME, organism-based; set-up: dose 20 mg/kg, dosed compound name [14C]Sunitinib; details: in vivo, po
[11] = Drug concentration in female Lister Hooded pigmented rat brown fat assessed as radioactivity per gram of tissue at 20 mg/kg administered as single dose via gastric gavage measured after 24 hrs by autoradiographic analysis; format: ADME, organism-based, Brown adipose tissue; set-up: dose 20 mg/kg, dosed compound name [14C]Sunitinib; details: in vivo, po; in short: as §1
[12] = test system: Thymus; assay: Drug concentration in male Lister Hooded pigmented rat thymus assessed as radioactivity per gram of tissue at 20 mg/kg administered as single dose via gastric gavage measured after 24 hrs by autoradiographic analysis; format: ADME, organism-based; set-up: dose 20 mg/kg, dosed compound name [14C]Sunitinib; details: in vivo, po
[13] = test system: Cynomolgus monkey; assay: Cmax as total radioactivity in female cynomolgus monkey plasma at 6 mg/kg, po administered as single dose by LC/MS/MS analysis; format: ADME, organism-based, Macaca fascicularis; set-up: dose 6 mg/kg, dosed compound name [14C]Sunitinib, route oral; details: in vivo
In short: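 Cynomolgus monkeys of both sexes received one oral gavage of [14C]sunitinib L-malate at 6 mg/kg (37 µCi/kg). Femoral-vein blood was taken into heparin from 0.5 to 336 h. Plasma was kept cold and protected from light, then stored at -80 °C. Total radioactivity was by scintillation counting and sunitinib by methanol-extraction LC-MS-MS. Cmax was from raw data, t½ from the log-linear terminal slope, AUC(0-∞) by linear trapezoidal rule.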

[14] = test system: Ovary; assay: Drug concentration in female albino rat ovary assessed as radioactivity per gram of tissue at 20 mg/kg administered as single dose via gastric gavage measured after 6 hrs by autoradiographic analysis; format: ADME, organism-based, Female gonad; set-up: dose 20 mg/kg, dosed compound name [14C]Sunitinib; details: in vivo, po
In short: (§2)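 Sprague Dawley albino rats, ca 7-8 weeks old, dosed once by gastric gavage with [14C]sunitinib L-malate (15 mg freebase/kg, 100 µCi/kg). One male and one female killed by CO2 at 3, 6, 24, 72 and 168 h. Carcasses frozen in solid CO2/hexane, embedded and cut into 30 µm sagittal sections, then freeze-dried. Radioactivity quantified by whole-body autoradiography against standards by regression, background subtracted.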

[15] = test system: Liver; assay: Drug concentration in male albino rat liver assessed as radioactivity per gram of tissue at 20 mg/kg administered as single dose via gastric gavage measured after 72 hrs by autoradiographic analysis; format: ADME, organism-based; set-up: dose 20 mg/kg, dosed compound name [14C]Sunitinib; details: in vivo, po
[16] = test system: Adrenal; assay: Drug concentration in male albino rat adrenal assessed as radioactivity per gram of tissue at 20 mg/kg administered as single dose via gastric gavage measured after 24 hrs by autoradiographic analysis; format: ADME, organism-based; set-up: dose 20 mg/kg, dosed compound name [14C]Sunitinib; details: in vivo, po
[17] = test system: Liver; assay: Drug concentration in female albino rat liver assessed as radioactivity per gram of tissue at 20 mg/kg administered as single dose via gastric gavage measured after 3 hrs by autoradiographic analysis; format: ADME, organism-based; set-up: dose 20 mg/kg, dosed compound name [14C]Sunitinib; details: in vivo, po; in short: as §2
[18] = Drug concentration in male Lister Hooded pigmented rat uveal tract assessed as radioactivity per gram of tissue at 20 mg/kg administered as single dose via gastric gavage measured after 72 hrs by autoradiographic analysis; format: ADME, organism-based; set-up: dose 20 mg/kg, dosed compound name [14C]Sunitinib; details: in vivo, po
[19] = test system: Brain; assay: Drug concentration in male Lister Hooded pigmented rat brain assessed as radioactivity per gram of tissue at 20 mg/kg administered as single dose via gastric gavage measured after 168 hrs by autoradiographic analysis; format: ADME, organism-based; set-up: dose 20 mg/kg, dosed compound name [14C]Sunitinib; details: in vivo, po
[20] = test system: Cynomolgus monkey; assay: Terminal half life as total radioactivity in female cynomolgus monkey plasma at 6 mg/kg, po administered as single dose by LC/MS/MS analysis; format: ADME, organism-based, Macaca fascicularis; set-up: dose 6 mg/kg, dosed compound name [14C]Sunitinib, route oral; details: in vivo
[21] = Drug concentration in male Lister Hooded pigmented rat pituitary gland assessed as radioactivity per gram of tissue at 20 mg/kg administered as single dose via gastric gavage measured after 168 hrs by autoradiographic analysis; format: ADME, organism-based; set-up: dose 20 mg/kg, dosed compound name [14C]Sunitinib; details: in vivo, po
[22] = test system: Thymus; assay: Drug concentration in female albino rat thymus assessed as radioactivity per gram of tissue at 20 mg/kg administered as single dose via gastric gavage measured after 6 hrs by autoradiographic analysis; format: ADME, organism-based; set-up: dose 20 mg/kg, dosed compound name [14C]Sunitinib; details: in vivo, po
[23] = test system: Kidney; assay: Drug concentration in female albino rat kidney assessed as radioactivity per gram of tissue at 20 mg/kg administered as single dose via gastric gavage measured after 6 hrs by autoradiographic analysis; format: ADME, organism-based; set-up: dose 20 mg/kg, dosed compound name [14C]Sunitinib; details: in vivo, po; in short: as §2
[24] = test system: Liver; assay: Drug concentration in female Lister Hooded pigmented rat liver assessed as radioactivity per gram of tissue at 20 mg/kg administered as single dose via gastric gavage measured after 72 hrs by autoradiographic analysis; format: ADME, organism-based; set-up: dose 20 mg/kg, dosed compound name [14C]Sunitinib; details: in vivo, po; in short: as §1
[25] = test system: Small intestine; assay: Drug concentration in male albino rat small intestine assessed as radioactivity per gram of tissue at 20 mg/kg administered as single dose via gastric gavage measured after 6 hrs by autoradiographic analysis; format: ADME, organism-based; set-up: dose 20 mg/kg, dosed compound name [14C]Sunitinib; details: in vivo, po
[26] = test system: Zone of skin; assay: Drug concentration in male albino rat abdomen skin assessed as radioactivity per gram of tissue at 20 mg/kg administered as single dose via gastric gavage measured after 6 hrs by autoradiographic analysis; format: ADME, organism-based; set-up: dose 20 mg/kg, dosed compound name [14C]Sunitinib; details: in vivo, po
[27] = test system: Rattus norvegicus; assay: Total drug recovery in female Sprague-Dawley rat at 15 mg/kg, po administered as single dose during 0 to 72 hrs by liquid scintillation counting; format: ADME, organism-based; set-up: dose 15 mg/kg, dosed compound name [14C]Sunitinib, route oral; details: in vivo
[28] = Drug concentration in female Lister Hooded pigmented rat lymph node assessed as radioactivity per gram of tissue at 20 mg/kg administered as single dose via gastric gavage measured after 24 hrs by autoradiographic analysis; format: ADME, organism-based; set-up: dose 20 mg/kg, dosed compound name [14C]Sunitinib; details: in vivo, po
In short: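 Sprague Dawley (albino) and Lister Hooded (pigmented) rats, ca 7-8 weeks old, 179-310 g, acclimated 7 days. Single gavage dose of [14C]sunitinib L-malate (15 mg freebase/kg, 100 µCi/kg). One male and one female killed by CO2 per time point: albino at 3, 6, 24, 72, 168 h; pigmented at 24, 72, 168, 336 h. Carcasses frozen in solid CO2/hexane, 30 µm sagittal sections freeze-dried. Tissue radioactivity read by quantitative whole-body autoradiography against regression of standards, mean background subtracted.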

## CCN(CC)CCNC(=O)c1c(C)[nH]c(/[14CH]=C2\C(=O)Nc3ccc(F)cc32)c1C.O=C(O)C[C@H](O)C(=O)O
[1]
  Radiolabel recovery: 77%
[2]
  Radiolabel recovery: 0.06 ugequiv
[3]
  Tmax: 6 h
[4]
  Radiolabel recovery: 8.47 ugequiv
[5]
  Radiolabel recovery: 0.2 ugequiv
[6]
  Radiolabel recovery: 8.54 ugequiv
[7]
  Radiolabel recovery: 23.1 ugequiv
[8]
  Radiolabel recovery: 0.66 ugequiv
[9]
  Radiolabel recovery: 5.58 ugequiv
[10]
  Radiolabel recovery: 2.27 ugequiv
[11]
  Radiolabel recovery: 0.73 ugequiv
[12]
  Radiolabel recovery: 0.67 ugequiv
[13]
  Cmax: 214 ngequiv/ml
[14]
  Radiolabel recovery: 11.63 ugequiv
[15]
  Radiolabel recovery: 0.24 ugequiv
[16]
  Radiolabel recovery: 4.11 ugequiv
[17]
  Radiolabel recovery: 19.89 ugequiv
[18]
  Radiolabel recovery: 147.37 ugequiv
[19]
  Radiolabel recovery: 0.06 ugequiv
[20]
  beta t1/2: 121 h
[21]
  Radiolabel recovery: 81.06 ugequiv
[22]
  Radiolabel recovery: 9.8 ugequiv
[23]
  Radiolabel recovery: 16.48 ugequiv
[24]
  Radiolabel recovery: 0.32 ugequiv
[25]
  Radiolabel recovery: 5.54 ugequiv
[26]
  Radiolabel recovery: 3.45 ugequiv
[27]
  Radiolabel recovery: 82.5%
[28]
  Radiolabel recovery: 1.14 ugequiv
